Active and inactive are the calls of the source. The rule behind the calls is not given here.
Columns and labels:
CCRF-CEM = experiment: Antiproliferative activity against human CCRF-CEM cells assessed as cell viability measured after 4 days by MTT assay; format: functional, cell-based; details: 96 h
Method in brief: (§1)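 Leukemia/lymphoma cells (RPMI 1640, 10% FCS) resuspended at 1 × 10⁵ cells/mL with serial drug dilutions and read by MTT after 96 h at 37 °C. Solid-tumor cells (own media, 10% FCS) were seeded at 5 × 10⁴ cells/mL, allowed 16 h to adhere, then dosed and read by MTT 4 days later. IC50 was derived by linear regression of growth as % of untreated controls.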

CCRF-SB = experiment: Antiproliferative activity against human CCRF-SB cells assessed as cell viability measured after 4 days by MTT assay; format: functional, cell-based; details: 96 h; method in brief: as §1
MT4 = experiment: Antiproliferative activity against human MT-4 cells assessed as cell viability measured after 4 days by MTT assay; format: functional, cell-based; details: MT4, 96 h; method in brief: as §1
HT-29 = experiment: Antiproliferative activity against human HT-29 cells assessed as cell viability measured after 4 days by MTT assay; format: functional, cell-based; details: HT-29, 96 h; method in brief: as §1
MCF7 = experiment: Antiproliferative activity against human MCF7 cells assessed as cell viability measured after 4 days by MTT assay; format: functional, cell-based; details: MCF7, 96 h; method in brief: as §1
HeLa = experiment: Antiproliferative activity against human HeLa cells assessed as cell viability measured after 4 days by MTT assay; format: functional, cell-based; details: 96 h
Method in brief: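 Solid-tumor cells (own media, 10% FCS) were seeded at 5 × 10⁴ cells/mL, allowed 16 h to adhere, then dosed and read by MTT 4 days later. IC50 was derived by linear regression of growth as % of untreated controls.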

ACHN = experiment: Antiproliferative activity against human ACHN cells assessed as cell viability measured after 4 days by MTT assay; format: functional, cell-based; details: 96 h; method in brief: as §1
SK-MEL-28 = experiment: Antiproliferative activity against human SKMEL-28 cells assessed as cell viability measured after 4 days by MTT assay; format: functional, cell-based; details: SK-MEL-28, 96 h; method in brief: as §1
G-361 = experiment: Antiproliferative activity against human G-361 cells assessed as cell viability measured after 4 days by MTT assay; format: functional, cell-based; details: G-361, 96 h; method in brief: as §1
Calf thymus DNA [1] = experiment: Binding affinity to calf thymus DNA assessed as lamda max by UV-vis spectroscopy; format: nucleic-acid assay; details: Bos taurus
Method in brief: (§2)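 ctDNA held at 0.2 mM in phosphate buffer pH 7 and titrated with drug from […]. UV-vis spectra recorded in a 1 cm quartz cuvette. Binding constant was taken by the mole-ratio method from optical density changes at 260 nm, using a double reciprocal plot.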

Calf thymus DNA [2] = experiment: Binding affinity to calf thymus DNA assessed as isosbestic point by UV-vis spectroscopy; format: nucleic-acid assay; details: Bos taurus; method in brief: as §2
Calf thymus DNA [3] = experiment: Binding affinity to calf thymus DNA assessed as red shift by UV-vis spectroscopy; format: nucleic-acid assay; design: unit not given here; details: Bos taurus; method in brief: as §2
DNA = experiment: Binding affinity at Escherichia coli pBR322 DNA assessed as unwinding of supercoiled DNA at 10 uM incubated for 10 mins in presence of human topoisomerase 1 by agarose gel based electrophoresis; format: nucleic-acid assay
Method in brief: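 Intercalation assay with relaxed pBR322 (300 ng) and 2 units human Topo I in 50 mM Tris-HCl pH 7.5, 2.5 mM MgCl₂, 0.5 mM DTT and 50 µg/mL BSA, run 10 min at 37 °C. Stopped by phenol/chloroform/isoamyl alcohol extraction. Products run on 1.2% agarose in TAE, 2 V/cm for 15 h, then EtBr-stained. EtBr served as control; three independent experiments.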

Calf thymus DNA [4] = experiment: Binding affinity to calf thymus DNA assessed as hypochromism by UV-vis spectroscopy; details: Bos taurus

Row | SMILES | IC50 (CCRF-CEM) [nM] | IC50 (CCRF-SB) [nM] | IC50 (HT-29) [nM] | IC50 (MCF7) [nM] | IC50 (HeLa) [nM] | IC50 (ACHN) [nM] | IC50 (SK-MEL-28) [nM] | Activity (Calf thymus DNA [1]) | Activity (Calf thymus DNA [2]) [nm] | Activity (Calf thymus DNA [3]) | Activity (DNA) | Activity (Calf thymus DNA [4]) [%] | IC50 (MT4) [nM] | IC50 (G-361) [nM]
1 | COc1cccc2c1C(=O)c1c(O)c3c(c(O)c1C2=O)C[C@@](O)(C(=O)CO)C[C@@H]3O[C@H]1C[C@H](N)[C@H](O)[C@H](C)O1 [DOXORUBICIN] | 20 | – | – | – | – | – | – | – | – | – | – | – | – | –
2 | O=c1cc2oc3ccccc3nc-2c2ncccc12 | 90 | 150 | 380 | 370 | 150 | 230 | 400 | – | – | – | – | – | 180 | 450
3 | O=c1cc2oc3ccccc3nc-2c2cccnc12 | – | – | – | 230 | – | – | – | – | – | – | – | – | – | –
4 | COc1cc([C@@H]2c3cc4c(cc3[C@@H](O[C@@H]3O[C@@H]5CO[C@@H](C)O[C@H]5[C@H](O)[C@H]3O)[C@H]3COC(=O)[C@H]23)OCO4)cc(OC)c1O [ETOPOSIDE] | – | – | – | – | 3000 | – | 1100 | – | – | – | – | – | – | 2300

Now from value to compound, other results behind:

Row | IC50 (CCRF-CEM) [nM] | IC50 (CCRF-SB) [nM] | IC50 (HT-29) [nM] | IC50 (MCF7) [nM] | IC50 (HeLa) [nM] | IC50 (ACHN) [nM] | IC50 (SK-MEL-28) [nM] | Activity (Calf thymus DNA [1]) | Activity (Calf thymus DNA [2]) [nm] | Activity (Calf thymus DNA [3]) | Activity (DNA) | Activity (Calf thymus DNA [4]) [%] | SMILES | IC50 (MT4) [nM] | IC50 (G-361) [nM]
5 | 100 | 120 | 80 | 100 | 80 | 100 | 120 | 437 | 343 | 440 | Active | 30 | NCCCC[C@H](NC(=O)c1ccc2oc3cc(=O)c4ncccc4c-3nc2c1)C(=O)O | 90 | 60
6 | 150 | 160 | 100 | 120 | 100 | 70 | 80 | 459 | 320 | 461 | – | 17 | N[C@@H](CCCCNC(=O)c1ccc2nc3c4ncccc4c(=O)cc-3oc2c1)C(=O)O | 200 | 90

Source: ChEMBL document CHEMBL4706487, “Antitumor agents 7. Synthesis, antiproliferative activity and molecular modeling of new l-lysine-conjugated pyridophenoxazinones as potent DNA-binding ligands and topoisomerase IIα inhibitors” (Eur J Med Chem, 2020)
